CaV13 ICDI inh: Disruptors of the CACNA1D IQ motif to Ca2+-dependent inactivation inhibitor domain association, primary screening, Förster resonance energy transfer in intact living …; inhibition, % at 12.3 µM; 340,000 compounds, 0.098% hits; HEK cells, CFP/YFP FRET ICDI-IQ, plate reader, 10 min; percent FRET-ratio fall versus neutral wells; AID 743397;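 active means mean replicate inhibition of at least 30% and at least 1% of replicates passing that level; inconclusive means only one of the two criteria is met; inactive means neither criterion is met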;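 further: 0% = median of the neutral control wells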
Hck-Nef inh: inhibitors of human Hck kinase activated by Nef; P08631; Recombinant Hck-YEEI plus Nef, Z-Lyte FRET kinase assay; inhibition, % at 20 µM; 220,000 compounds, 0.68% hits; AID 463187;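 active means Hck-Nef kinase inhibition above about 50%, limit read from the data; inactive means inhibition below that limit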;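 further: 0% = DMSO with Hck plus Nef and 100% = Hck alone without Nef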
Target sequence (P08631 whole entry, looked up): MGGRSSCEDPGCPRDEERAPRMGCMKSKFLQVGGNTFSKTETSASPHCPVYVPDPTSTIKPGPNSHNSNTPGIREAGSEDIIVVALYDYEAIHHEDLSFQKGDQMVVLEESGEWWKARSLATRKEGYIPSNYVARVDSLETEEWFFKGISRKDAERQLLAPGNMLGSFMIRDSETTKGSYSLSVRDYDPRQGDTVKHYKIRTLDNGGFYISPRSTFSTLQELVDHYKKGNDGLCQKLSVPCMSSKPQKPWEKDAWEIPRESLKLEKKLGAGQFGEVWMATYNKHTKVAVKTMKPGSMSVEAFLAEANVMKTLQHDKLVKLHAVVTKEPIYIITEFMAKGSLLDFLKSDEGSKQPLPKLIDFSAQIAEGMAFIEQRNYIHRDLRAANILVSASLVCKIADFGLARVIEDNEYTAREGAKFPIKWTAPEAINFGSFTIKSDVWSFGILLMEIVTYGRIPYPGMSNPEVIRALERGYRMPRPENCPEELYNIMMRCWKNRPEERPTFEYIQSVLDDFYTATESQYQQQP
Runt-SMMHC FRET: Runt domain-CBFb-SMMHC interaction inhibition | Cerulean-Runt/Venus-CBFb-SMMHC FRET ratio 530/480, 1 h | 220,000 compounds, 0.74% hits | inhibition, % at 20 µM | AID 1434 | Q01196+Q13951;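 active means mean inhibition across duplicate retests at 20 µM reaching about 50%, limit read from the data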;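 further: 0% = DMSO wells and 100% = wells with excess untagged CBFb-SMMHC; inhibitors lower the FRET ratio by blocking Runt binding to CBFb-SMMHC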
RanGTP-Imp inh: inhibitors of RanGTP-importin-beta interaction, primary screen, biochemical, FRET, CFP-Ran, YFP-importin-beta, homogeneous; cell-free CFP-Ran/YFP-importin-beta FRET ratio; inhibition, % (no concentration beside the values); 300,000 compounds, 1.1% hits; AID 2216;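 active means more than half of the replicate wells show a fall in the fluorescence ratio signal beyond about 16%, limit read from the data, passing the limit was not always enough; inconclusive means exactly half of the replicate wells pass the set limit; inactive means fewer than half of replicates pass the limit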;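 further: 0% = DMSO wells and 100% = Ran loaded with GDP instead of GTP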
Runt-CBFb FRET: blocks binding of human RUNX1 Runt domain to CBFb; 220,000 compounds, 0.46% hits; inhibition, % at 20 µM; Cerulean-Runt/Venus-CBFb FRET ratio 530/480, 1 h; Q01196+Q13951;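 active means inhibition over about 50% at 20 µM in the single-dose screen, limit read from the data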;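 further: 0% = DMSO wells and 100% = excess unlabeled CBFb competitor control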
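Measured by: fluorescence energy transfer, 422 nm excitation, 530/480 nm emission; test system: Cerulean-tagged RUNX1 Runt domain (FRET donor) fusion protein; buffer or medium: Tris pH 7.5 buffer with BSA; compound: one dose, 20 µM compound, 1% DMSO; times: two 1 h room-temperature incubations shielded from light; benchmarks: unlabeled CBFb 5 µM, positive control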
Hck Nef conf: confirmation of Hck-Nef kinase inhibitors; shares compounds with Hck-Nef inh; Recombinant Hck-YEEI:Nef, Z-Lyte FRET kinase assay; 1,300 compounds, 28% hits; AID 463188; calls only at 10 µM;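 active means average inhibition of at least 50%, with Z-scores no higher than 3 in both the phospho-tyrosine peptide and fluorescence counterscreens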
* = called active by the depositor; i = inactive; u = inconclusive; x = not tested or not shown; + = active, no number. Shown are actives, neighbours in structure and some others; about 1.5% of the full set was active somewhere.

SMILES | CaV13 ICDI inh | Hck-Nef inh | Runt-SMMHC FRET | RanGTP-Imp inh | Runt-CBFb FRET | Hck Nef conf
CCCc1nc(SCC(=O)NNC(=O)C2CCCCC2)c2ccccc2n1 | -6.8 | 74.8* | -1.0 | -4.1 | 4.6 | i
C=CCC1NS(=O)(=O)OC(CCCC)C1O (stereo unspecified) | -3.8 | x | x | 4.1 | x | x
Cc1ccc(NC(=O)c2ccc(OCC3CCCO3)cc2)nc1 (stereo unspecified) | -2.1 | x | x | 7.9 | x | x
CSC1=NSC2=NC(=O)/C(=C/c3coc4ccccc4c3=O)C(=N)N12 | -17.1 | 13.2 | -63.7 | x | -40.0 | x
COc1ccc(/C=C2\CCCc3c2nc2ccccc2c3C(=O)O)cc1OC | x | -9.1 | 81.0* | 37.3* | 11.9 | x
Cc1c(CC(=O)O)c(=O)oc2c(C)c(OCc3ccc(F)cc3Cl)ccc12 | -21.2 | x | x | 0.4 | x | x
COc1ccc(/C=N/Nc2ncnc3c2[nH]c2ccc(C)cc23)c(OC)c1OC | -22.2 | 68.8* | 2.4 | 3.2 | -5.1 | +
COc1ccccc1C(=O)N1CCN(c2ccccn2)CC1 | -7.8 | 0.3 | -1.6 | 0.7 | 2.1 | x
C[C@@H]1CN([C@@H](C)CO)C(=O)CCCn2nncc2CO[C@H]1CN(C)Cc1cccc(O)c1 | -5.7 | x | x | x | x | x
Oc1cccc(Nc2nc(O)c(/C=C3\C=Nc4ccccc43)s2)c1 | -5.7 | 88.2* | -114.3 | x | -40.2 | +
Cc1cc(=O)oc2cc(OCc3ccc(C(=O)OCC(=O)Nc4ccc(N(C)C)cc4)cc3)ccc12 | -2.2 | 146.7* | -1.4 | 2.2 | 0.7 | i
COC(=O)C1=C(C)NC(=S)NC1c1ccc(-c2cccc(Cl)c2)o1 (stereo unspecified) | -2.1 | 13.0 | 26.2 | -2.5 | 23.6 | x
Cc1cccn2c(=O)c(/C=N/O)c(Nc3ccccc3F)nc12 | -2.4 | 70.3* | -7.6 | 0.0 | -1.5 | i
COc1ccc(NC(=O)c2ccc(NC(=O)c3cccs3)cc2)cc1 | -2.3 | x | x | 3.1 | x | x
Cc1ccc(-n2nc(CC#N)c(C#N)c2N)cc1Cl | -17.3 | -0.1 | 0.8 | 3.5 | -1.1 | x
O=C(Nc1ccc(NC(=O)c2sc3ccccc3c2Cl)cc1Cl)c1ccco1 | -6.6 | 78.2* | -4.3 | 0.2 | x | i
CCC(=O)c1ccc(OCC(=O)OCC(=O)N2CCc3ccccc32)cc1 | -6.4 | x | x | -1.0 | x | x
COc1ccc2nc(C)cc(SCC(=O)Nc3c(C)cc(C)cc3C)c2c1 | -4.0 | 50.8* | 1.3 | 0.4 | -1.8 | i
CCc1ccc(Nc2nc(N)nc(CSc3nc4ccccc4s3)n2)cc1 | -4.6 | 0.5 | -3.0 | 2.6 | -3.8 | x
COc1ccc(-n2ncc3c2CC(C)(C)CC3NC(=O)CCN2CCCC2=O)cc1 (stereo unspecified) | -6.9 | x | x | 0.4 | x | x
COc1cc(/C=C2/C(=N)N3C(c4ccccc4)=CSC3=NC2=O)ccc1OCC(=O)O | -15.0 | 79.0* | -16.1 | 3.6 | -0.6 | +
O=C(c1ccc2nc(-c3ccco3)c(-c3ccco3)nc2c1)N1CCN(c2ccccc2)CC1 | -8.3 | 4.5 | -12.3 | 23.2* | 12.3 | x
COc1ccc(OC)c(NC(=O)CN2C(=O)NC(C)(c3ccc4c(c3)OCCO4)C2=O)c1 (stereo unspecified) | -6.1 | x | x | x | x | x
COc1ccc(C(=O)O)cc1S(=O)(=O)NC(C)(C)C | -6.6 | 36.6 | 0.1 | 2.7 | 0.4 | x
CC(=O)Nc1sc(N/N=C/c2ccc(O)cc2)nc1-c1ccc(C)cc1 | -6.3 | 68.7* | 0.3 | 0.2 | 6.7 | i
SMILES | CaV13 ICDI inh | Hck-Nef inh | Runt-SMMHC FRET | RanGTP-Imp inh | Runt-CBFb FRET | Hck Nef conf
CCOc1cc(/C=N/N=C(\N)c2nonc2N)cc(Br)c1OCc1cccc2ccccc12 | -3.4 | -3.6 | 4.5 | -0.4 | -0.4 | x
O=c1c2ccccc2oc2ccc(C#CC3(O)CCCCC3)cc12 | -7.2 | x | x | 0.7 | x | x
CCOC(=O)c1[nH]c(C)c(C(=O)OCC(=O)N2CCc3ccccc32)c1C | -7.5 | -20.6 | -5.0 | -0.3 | -1.7 | x
O=C(N/N=C/c1c(O)n(-c2ccc(Cl)cn2)c(=O)c2ccccc12)c1ccncc1 | -10.0 | -5.2 | 85.5* | -6.3 | -22.3 | x
O=C1/C(=C/C=C/c2ccco2)SC(=S)N1c1ccc(O)cc1 | -6.0 | 97.7* | 4.4 | -2.9 | 29.2 | +
CCOC(=O)C1=NOC(CNc2ncc(C(F)(F)F)cc2Cl)C1 (stereo unspecified) | -3.8 | 2.3 | 0.7 | 4.3 | -2.3 | x
N#CC1=C(N)Oc2ccc3ccc(O)cc3c2C1c1cccnc1 (stereo unspecified) | -5.6 | 0.8 | -3.9 | 3.9 | -0.7 | x
COc1ccc(Br)cc1/C=C/C(=O)NC(=S)Nc1ccc(Cl)c(C(=O)O)c1 | 3.5 | 57.5* | -2.5 | -4.0 | 3.2 | i
Cc1ccc(-c2nc3ccccc3[nH]2)cc1NC(=O)c1sc2cc(Cl)ccc2c1Cl | -5.3 | 73.1* | 1.7 | 0.5 | -3.5 | i
Cc1cc(-n2c(=O)c(C#N)cc3c(=O)n4cccc(C)c4nc32)no1 | 42.5* | 190.0* | 60.5* | 183.8* | 18.4 | x
CC(=O)Nc1sc(N/N=C/c2ccccc2)nc1-c1ccc(C)cc1 | -4.6 | 68.8* | -2.7 | 3.3 | 6.4 | i
O=C(Oc1ccc(/C=N/Nc2ccccc2)cc1)c1ccccc1 | -4.6 | -2.4 | -8.2 | 1.7 | -1.1 | x
COC1C=CC(CNC(=O)c2cc3c(=O)n4cccc(C)c4nc3n2C)(OC)O1 (stereo unspecified) | -8.5 | 73.8* | 11.4 | -1.9 | -0.6 | i
O=C(O)/C=C/c1ccc(O)c(O)c1 | -4.5 | -6.2 | 57.9 | 1.7 | 45.0 | x
C(=N\Nc1ncnc2sc3c(c12)CCC3)/c1ccncc1 | -4.3 | 50.6* | 1.1 | -0.9 | -3.6 | i
O=C(N/N=C/c1coc2ccccc2c1=O)c1ccccc1 | 1.4 | 87.3* | -1.6 | 0.6 | 0.6 | i
Cn1c(-c2ccccc2)cc(=O)c2ccccc21 | -5.3 | -0.2 | -1.4 | -0.9 | 0.0 | x
COc1cc(/C=C2\CCCc3c2nc2ccccc2c3C(=O)O)cc(OC)c1O | 3.2 | -47.9 | 23.0 | -4.7 | 42.7 | x
COC(=O)/C=C/C(=O)N1CCN(c2cccc(Cl)c2)CC1 | x | 4.0 | 4.0 | 2.7 | -1.5 | x
Cc1cccc(NC(=O)c2cc3c(=O)n4ccccc4nc3n(CC(C)C)c2=N)c1 | -5.8 | 36.1 | 9.0 | 1.9 | 3.3 | x
Cc1ccc(Cn2cccc(-c3nc4ccccc4s3)c2=O)cc1 | -3.1 | 123.3* | 133.7* | u | 49.5 | x
Cc1ccc(NC(=O)CSc2nnc(Cn3cnc4ccccc43)o2)cc1 | x | -0.2 | -0.5 | -0.3 | 0.2 | x
COc1ccc(N=C2NC(=O)/C(=C\C=C\c3ccco3)S2)cc1 | -5.6 | 88.1* | -19.5 | 3.7 | 5.4 | +
CC(C)NC(=O)COc1ccc(/C=N/NS(=O)(=O)c2ccccc2)cc1 | x | 1.0 | 2.0 | 1.0 | -2.4 | x
CCOC(=O)c1cc(CC)sc1NC(=O)COc1ccc2c(C)cc(=O)oc2c1 | -2.6 | 54.7* | 1.3 | 6.4 | -2.6 | i

Screens as filed in PubChem BioAssay.
